Experimental data taken from publication PMC5644278 (Alzheimer's & Dementia : Translational Research & Clinical …, 2016).

How the values were obtained:
Format in all cases: in vivo, human
healthy male subjects [1] = assay: Adaptive tracking; conditions: donepezil 10 mg oral; healthy elderly males
How it was run: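 Healthy males got one intranasal spray dose in a double-dummy design with oral capsules: 11 mg for young subjects, 22 or 33 mg for elderly subjects, 6 per dose, with age-matched nasal placebo. NeuroCart tests were run twice before dosing, then at 1, 2, 3, 4, 5, 6, 8 and 10 h after, in a quiet room, one subject per session. Analysis was mixed-model ANOVA: treatment, time and treatment×time fixed, subject random, baseline as covariate.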

healthy male subjects [2] = assay: Treatment emergent adverse events, single dose study; conditions: for Nausea, incidence: healthy elderly males; for Diarrhea, incidence / Vomiting, incidence: healthy elderly subjects
[3] = Plasma pharmacokinetics after single intranasal dose of Gln-1062; conditions: for half-life / AUC(0-inf) / Cmax: male, human, inhaled or intranasal
healthy male subjects [4] = assay: VAS nausea, single dose; conditions: healthy elderly males
healthy male subjects [5] = assay: NeuroCart test battery, overall pharmacodynamic effects; conditions: galantamine 16 mg oral; healthy elderly males
How it was run: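 Double-blind study in healthy nonsmoking elderly men (cohorts 3–4, 12 on active drug). A single oral 16 mg dose was given at the same time as the other cohort treatments, with elderly double-placebo controls. Battery: N-back, Stroop, adaptive tracking, Bond–Lader VAS, pharmaco-EEG, eye movements, pupil size, body sway, face encoding/recognition and VVLT. Two baseline runs, then 1–6, 8 and 10 h post-dose. VVLT ran at 1 h 30 min only; face recognition predose and at 1 h 45 min. Analysis by mixed-model ANOVA with fixed factor treatment.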

Q: With `COc1cc2c(cc1OC)C(=O)C(CC1CCN(Cc3ccccc3)CC1)C2` (stereo not drawn) [donepezil, reference compound] as the molecule, how does the “adaptive tracking compared with placebo (in words)” value (healthy male subjects [1]) read?
A: Its value is “improvement”.

Q: What about the “Nausea, incidence” value (healthy male subjects [2]; donepezil 10 mg oral) of the same molecule?
A: Its value is 16.7%.

Q: And the “Diarrhea, incidence” value (healthy male subjects [2]; donepezil 10 mg oral)?
A: The value was 33.3%.

Q: What about the “Vomiting, incidence” value (healthy male subjects [2]; donepezil 10 mg oral) of the same molecule?
A: The value was 16.7%.

Q: Which half-life [3] does the source give for `COc1ccc2c3c1O[C@H]1C[C@@H](O)C=C[C@@]31CCN(C)C2` [galantamine] here?
A: Its half-life is about 10 h.

Q: And the AUC(0-inf) ([3]; 5.5 mg)?
A: Its AUC(0-inf) is 268 ng·h/mL.

Q: And the Cmax ([3]; 5.5 mg)?
A: Its Cmax is 17.6 ng/mL.

Q: What about the half-life ([3]; 5.5 mg) of the same molecule?
A: Its half-life is 9.85 h.

Q: What about the AUC(0-inf) ([3]; 11 mg) of the same molecule?
A: Its AUC(0-inf) is 367 ng·h/mL.

Q: And the Cmax ([3]; 11 mg)?
A: The Cmax was 27.7 ng/mL.

Q: What about the half-life ([3]; 11 mg) of the same molecule?
A: The half-life was 7.94 h.

Q: And the AUC(0-inf) ([3]; 22 mg)?
A: The AUC(0-inf) was 799 ng·h/mL.

Q: And the Cmax ([3]; 22 mg)?
A: The Cmax was 46.5 ng/mL.

Q: And the half-life ([3]; 22 mg)?
A: Its half-life is 8.71 h.

Q: And the AUC(0-inf) ([3]; 33 mg)?
A: Its AUC(0-inf) is 1190 ng·h/mL.

Q: And the Cmax ([3]; 33 mg)?
A: Its Cmax is 76.1 ng/mL.

Q: What about the half-life ([3]; 33 mg) of the same molecule?
A: The half-life was 9.24 h.

Q: What about the AUC(0-inf) ([3]; 44 mg) of the same molecule?
A: Its AUC(0-inf) is 1530 ng·h/mL.

Q: And the Cmax ([3]; 44 mg)?
A: Its Cmax is 74.7 ng/mL.

Q: And the half-life ([3]; 44 mg)?
A: The half-life was 11.1 h.

Q: And the “Tmax for galantamine after administration of Gln-1062” value ([3]; over the Gln-1062 intranasal dose levels)?
A: The value was 2.3 to 4.7 h.

Q: And the “peak of nausea (VAS nausea), time after administration” value (healthy male subjects [4])?
A: Its value is 2 h.

Q: And the “pharmacodynamic effects compared with placebo” value (healthy male subjects [5])?
A: The value was “did not induce any measurable pharmacodynamic effects”.

Q: And the “Cold sweat or hyperhidrosis, incidence” value (healthy male subjects [2]; galantamine 16 mg oral)?
A: Its value is 33.3%.

Q: What about the “Nausea, incidence” value (healthy male subjects [2]; galantamine 16 mg oral) of the same molecule?
A: Its value is 33.3%.

Q: What about the “Diarrhea, incidence” value (healthy male subjects [2]; galantamine 16 mg oral) of the same molecule?
A: The value was 8.3%.

Q: And the “Vomiting, incidence” value (healthy male subjects [2]; galantamine 16 mg oral)?
A: The value was 41.7%.
